In ChEMBL document CHEMBL3861950, “Design, synthesis and evaluation of novel 19F magnetic resonance sensitive protein tyrosine phosphatase inhibitors” (Medchemcomm, 2016):

Assays:
[1] = target: T1, Tyrosine-protein phosphatase non-receptor type 1 (Homo sapiens, UniProt P18031); assay: Inhibition of recombinant PTP1B (unknown origin) using pNPP as substrate by spectrophotometric method
T1 sequence (P18031 whole entry): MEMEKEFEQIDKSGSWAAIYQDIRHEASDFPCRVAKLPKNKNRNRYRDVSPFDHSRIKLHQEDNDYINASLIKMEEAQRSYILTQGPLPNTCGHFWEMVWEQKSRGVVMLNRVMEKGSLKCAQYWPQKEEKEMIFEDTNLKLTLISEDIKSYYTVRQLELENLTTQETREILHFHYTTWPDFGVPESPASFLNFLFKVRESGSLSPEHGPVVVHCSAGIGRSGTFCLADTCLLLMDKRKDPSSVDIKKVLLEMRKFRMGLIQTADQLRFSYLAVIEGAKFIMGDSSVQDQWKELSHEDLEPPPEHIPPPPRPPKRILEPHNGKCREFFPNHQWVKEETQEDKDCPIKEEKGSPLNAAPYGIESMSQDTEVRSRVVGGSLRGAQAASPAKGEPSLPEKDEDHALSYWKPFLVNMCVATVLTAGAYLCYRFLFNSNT
Outline: (§1)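 Recombinant PTP prepared in-house, assayed with pNPP substrate in 50 mM 3,3-dimethylglutarate buffer pH 7.0 containing 1 mM EDTA and 150 mM NaCl at 25 °C, in 96-well format. p-Nitrophenol product was quantified by absorbance at 405 nm. Non-enzymatic pNPP hydrolysis was corrected using a no-enzyme control.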

[2] = target: Tyrosine-protein phosphatase non-receptor type 13 (Homo sapiens, UniProt Q12923); assay: Inhibition of recombinant FAP1 (unknown origin) using pNPP as substrate by spectrophotometric method; outline: as §1
[3] = Inhibition of recombinant Mycobacterium tuberculosis PTPB using pNPP as substrate by spectrophotometric method
Outline: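 Recombinant enzyme made in-house. Substrate pNPP in 50 mM 3,3-dimethylglutarate buffer, pH 7.0, with 1 mM EDTA and 150 mM NaCl, at 25 °C, screened in 96-well format. p-Nitrophenol product read at 405 nm. Non-enzymatic pNPP hydrolysis was corrected using a control without enzyme.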

[4] = Selectivity ratio of IC50 for recombinant LYP (unknown origin) to IC50 for recombinant Mycobacterium tuberculosis PTPB
[5] = Selectivity ratio of IC50 for recombinant FAP1 (unknown origin) to IC50 for recombinant Mycobacterium tuberculosis PTPB

Chain of Tyrosine-protein phosphatase non-receptor type 13 (Q12923 whole entry): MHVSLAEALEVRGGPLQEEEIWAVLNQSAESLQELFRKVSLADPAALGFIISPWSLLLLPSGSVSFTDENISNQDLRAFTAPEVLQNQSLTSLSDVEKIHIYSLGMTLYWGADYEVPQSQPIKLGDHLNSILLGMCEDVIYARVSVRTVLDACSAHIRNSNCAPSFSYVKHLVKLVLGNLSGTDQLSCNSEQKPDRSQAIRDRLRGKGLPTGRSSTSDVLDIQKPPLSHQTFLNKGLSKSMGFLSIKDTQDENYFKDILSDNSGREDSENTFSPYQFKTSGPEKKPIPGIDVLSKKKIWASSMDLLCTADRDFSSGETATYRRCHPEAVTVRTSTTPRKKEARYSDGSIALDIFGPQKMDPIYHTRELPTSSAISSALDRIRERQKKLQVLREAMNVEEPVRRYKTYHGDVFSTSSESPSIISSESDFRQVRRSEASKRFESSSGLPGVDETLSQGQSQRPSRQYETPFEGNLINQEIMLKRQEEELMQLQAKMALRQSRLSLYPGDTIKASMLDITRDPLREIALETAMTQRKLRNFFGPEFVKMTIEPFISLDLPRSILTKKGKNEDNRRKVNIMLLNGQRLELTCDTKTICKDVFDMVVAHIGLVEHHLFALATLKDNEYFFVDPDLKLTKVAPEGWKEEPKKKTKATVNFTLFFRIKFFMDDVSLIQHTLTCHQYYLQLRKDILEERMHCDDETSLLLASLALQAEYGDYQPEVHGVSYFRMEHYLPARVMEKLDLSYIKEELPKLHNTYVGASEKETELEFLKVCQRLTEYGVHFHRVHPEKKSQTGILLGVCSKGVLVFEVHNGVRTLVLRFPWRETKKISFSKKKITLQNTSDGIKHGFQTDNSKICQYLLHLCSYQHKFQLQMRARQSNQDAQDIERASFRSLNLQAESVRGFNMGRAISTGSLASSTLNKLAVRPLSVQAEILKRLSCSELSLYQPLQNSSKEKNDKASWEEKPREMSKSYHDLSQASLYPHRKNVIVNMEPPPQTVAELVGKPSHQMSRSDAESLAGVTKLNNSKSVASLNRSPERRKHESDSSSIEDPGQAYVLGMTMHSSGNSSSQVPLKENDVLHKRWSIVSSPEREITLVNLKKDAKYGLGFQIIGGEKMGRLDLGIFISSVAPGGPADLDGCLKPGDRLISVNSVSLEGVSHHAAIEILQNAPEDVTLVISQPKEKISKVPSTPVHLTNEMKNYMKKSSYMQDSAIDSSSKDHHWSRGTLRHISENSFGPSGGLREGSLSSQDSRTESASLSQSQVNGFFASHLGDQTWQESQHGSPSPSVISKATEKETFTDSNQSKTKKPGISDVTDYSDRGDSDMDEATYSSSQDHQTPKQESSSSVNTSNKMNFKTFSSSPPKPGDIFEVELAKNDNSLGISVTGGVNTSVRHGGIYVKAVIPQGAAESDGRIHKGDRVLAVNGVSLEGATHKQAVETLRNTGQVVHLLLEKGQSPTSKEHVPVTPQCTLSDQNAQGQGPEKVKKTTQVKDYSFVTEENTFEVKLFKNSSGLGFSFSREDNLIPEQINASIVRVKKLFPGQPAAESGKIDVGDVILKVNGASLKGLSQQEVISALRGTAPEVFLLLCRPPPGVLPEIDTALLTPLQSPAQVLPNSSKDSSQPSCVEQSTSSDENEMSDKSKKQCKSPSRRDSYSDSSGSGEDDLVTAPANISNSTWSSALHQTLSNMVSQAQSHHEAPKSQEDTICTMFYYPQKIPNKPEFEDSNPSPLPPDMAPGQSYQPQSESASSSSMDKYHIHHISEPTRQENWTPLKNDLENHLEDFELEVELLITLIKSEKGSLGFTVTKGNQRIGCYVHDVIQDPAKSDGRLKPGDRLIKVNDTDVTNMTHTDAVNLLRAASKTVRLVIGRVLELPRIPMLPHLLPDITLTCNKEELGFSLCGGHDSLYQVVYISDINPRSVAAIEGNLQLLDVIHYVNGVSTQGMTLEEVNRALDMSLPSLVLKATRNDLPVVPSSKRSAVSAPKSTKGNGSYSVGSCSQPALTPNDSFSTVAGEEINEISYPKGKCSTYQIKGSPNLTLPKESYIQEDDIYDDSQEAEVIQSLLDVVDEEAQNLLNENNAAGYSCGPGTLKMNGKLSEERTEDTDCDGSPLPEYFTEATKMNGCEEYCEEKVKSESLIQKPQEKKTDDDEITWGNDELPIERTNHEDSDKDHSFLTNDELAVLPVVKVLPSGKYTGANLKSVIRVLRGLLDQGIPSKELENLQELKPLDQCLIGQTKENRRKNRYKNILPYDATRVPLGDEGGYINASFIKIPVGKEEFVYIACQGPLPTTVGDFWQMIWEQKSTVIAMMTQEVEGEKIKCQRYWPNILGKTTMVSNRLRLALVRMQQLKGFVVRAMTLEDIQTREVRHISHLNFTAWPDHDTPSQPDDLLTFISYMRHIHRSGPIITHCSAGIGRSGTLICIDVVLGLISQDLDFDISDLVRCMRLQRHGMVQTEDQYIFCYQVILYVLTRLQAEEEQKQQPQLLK

Cc1ccc(S(=O)(=O)NNC(=O)COc2ccc3cc(C(O)(C(F)(F)F)C(F)(F)F)c(O)cc3c2)cc1
IC50 [1]: > 20 µM
IC50 [2]: 14.9 µM
IC50 [3]: 2.3 µM
Ratio IC50 [4]: > 7
Ratio IC50 [5]: > 7
